# ABCB1 block – human ABCB1 inhibition, ABCG2 as counter-screen. hit rate 0.067% among 190,000. CCRF-Adr cells, JC-1 efflux, flow cytometry. inhibition, % at 6.6 µM. AID 1326. P08183; in the data active = inhibition above about 40%;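 note: higher value means more JC-1 retained so stronger ABCB1 efflux block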
# ABCG2 inh – human ABCG2 inhibition, ABCB1 as counter-screen | hit rate 0.1% among 190,000 | inhibition, % at 6.6 µM | Q9UNQ0 | IgMXP3 cells, JC-1 efflux, flow cytometry;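 active = inhibition above 80%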
#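 material = IgMXP3 (ABCG2) plus far-red-tagged CCRF-Adr (ABCB1) cells | amount = 3 million cells/mL, equal mix of both lines | also added = JC-1 transporter substrate | dosing = one concentration, 6.6 µM final | schedule = 10 min at 25 °C | measured by = flow cytometric JC-1 green MFI at 530 nm | read-out basis = percent efflux inhibition, scaled nicardipine 100% to DMSO 0%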
# MEKK2 WT-MEK5 – raises or lowers MEK5 binding to wildtype human MEKK2 PB1 domain; binding response (% of control), % at 10 µM; bead flow cytometry, Alexa488-MEK5 binding to MEKK2 WT; actives lie on both sides; hit rate 1.1% among 290,000; Q9Y2U5; in the data active = binding response below about 67% or above about 130%
# MEKK3 PB1 HTS – modulators (inhibitors or enhancers) of MEK5 binding to human MEKK3 PB1 domain | hit rate 1.4% among 290,000 | binding response (% of control), % at 10 µM | AID 1529 | bead-based flow cytometry, Alexa488-MEK5 binding to MEKK3; actives lie on both sides; 0 = blocked by unlabeled MEK5, 100 = vehicle;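 active = binding response more than 3 SD above or below the average of its plate-row segment, actives on both sides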;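 note: Alexa488 bead fluorescence after subtracting the streptavidin-only scavenger bead signal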
# MEKK2 mut-MEK5 – signal of MEK5 binding to mutant human MEKK2 PB1 domain | bead flow cytometry, Alexa488-MEK5 binding to MEKK2 mutant | hit rate 0.35% among 290,000 | percent response, % at 10 µM; in the data active = percent response above about 24%, passing the limit was not always enough
# MEKK2wt confirm – raises or lowers MEK5 binding to wildtype human MEKK2, retest; shares compounds with MEKK3 PB1 HTS; bead flow cytometry, Alexa488-MEK5 binding to MEKK2 WT; actives lie on both sides; binding response (% of control), % at 10 µM; hit rate 2.4% among 5,900; in the data active = binding response below about 16% or above about 210%; inactive = in between
# MEKK2mut confirm – signal of MEK5 binding to mutant human MEKK2, retest; shares compounds with MEKK3 PB1 HTS; bead flow cytometry, Alexa488-MEK5 binding to MEKK2 mutant; percent response, % at 10 µM; hit rate 2% among 5,900; in the data active = percent response mostly above about 71%, no sharp cut-off; inactive = mostly below about 38%;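 note: higher means compound restores mutant binding toward wildtype level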
# MEKK3-MEK5 inh – MEKK3-MEK5 PB1 inhibition, single concentration confirmation; binding response (% of control), % at 10 µM; shares compounds with MEKK3 PB1 HTS; hit rate 1.8% among 5,900; bead flow cytometry, Alexa488-MEK5 binding to MEKK3; hits give low values;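 active = binding response below 72% of control, or above a set upper limit, though filed actives all read lower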;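 note: lower values mean stronger disruption of MEK5 binding to MEKK3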
# Numbers stand for hits; – = inactive; · = not tested or not shown; [ ] = another dose, or the depositor's remark. An excerpt weighted towards active compounds, which were near 2.3% of everything screened.
SMILES,ABCB1 block,ABCG2 inh,MEKK2 WT-MEK5,MEKK3 PB1 HTS,MEKK2 mut-MEK5,MEKK2wt confirm,MEKK2mut confirm,MEKK3-MEK5 inh
CN(Cc1ccccc1F)C(=O)CNC(=O)Cc1cccc2ccccc12,·,·,–,–,–,·,·,·
COc1ccc(C(=O)NCCCCCCNC(=O)c2ccc(OC)cc2)cc1,·,·,–,–,–,·,·,·
O=S1(=O)CC(O)C(Nc2ccc(Cl)cc2)C1 (configuration not stated),–,–,–,49[inhibitor],–,–,–,–
CCOc1ncccc1C(=O)OCC(=O)Nc1ccc(C)c(S(=O)(=O)N(C)C)c1,–,–,–,73[inhibitor],–,–,–,–
CCOC(=O)c1ccc(-c2ccc(/C=N/NC(=O)CN(c3cccc(C)c3)S(C)(=O)=O)o2)cc1,–,–,–,–,–,·,·,·
CC(=O)c1c(C)[nH]c(C(=O)Nc2ccc(Cl)c(S(=O)(=O)N(C)C)c2)c1C,–,–,–,–,–,·,·,·
CCN(CC)CCNC(=O)CS(=O)Cc1nc(-c2ccc(C)cc2)oc1C (configuration not stated),–,–,–,–,–,·,·,·
COC/C=C/C1=CC2=CC(=O)C(C)(OC(=O)c3cnc4ccccc4n3)C(=O)C2=CN1c1ccccc1 (configuration not stated),·,·,–,–,–,·,·,·
O=C(N=Nc1c(O)[nH]c2ccccc12)c1cccs1,–,–,–,–,–,·,·,·
O=C(NCCCN1CCOCC1)c1cc(Cl)ccc1Cl,·,·,–,–,–,·,·,·
COc1cc(C(CCN2CCCC2)c2c(OC)cc(OC)c3c(C)cc(=O)oc23)cc(OC)c1OC (configuration not stated),·,·,–,–,–,·,·,·
COc1ccc(/C=C/C(=O)Nc2cc(S(=O)(=O)N3CCCCC3)ccc2N2CCCCC2)cc1OC,–,–,–,–,–,·,·,·
CCOC(=O)C(CCCOc1ccccc1)C(=O)OCC,–,–,–,43[inhibitor],–,–,–,–
Cc1cc(=S)nc(-c2ccccn2)[nH]1,·,·,59[inhibitor],57[inhibitor],–,–,–,–
Cc1coc2cc3oc(=O)ccc3cc12,·,·,–,–,–,·,·,·
Cc1cccc(C(=O)N2CCN(c3ncnc4c3cnn4-c3ccccc3)CC2)c1,–,–,–,–,24,–,–,–
Cc1ccc2c(c1)nnn2C1CCN(CC(=O)c2ccc(Cl)cc2)CC1,–,–,–,129,–,–,–,–
CC1SC(c2ccc(F)cc2)N(CCc2ccccc2)C1=O (configuration not stated),·,·,–,–,–,·,·,·
COC(=O)c1ccccc1NC(=S)NC(=O)c1ccccc1,–,–,–,–,–,·,·,·
CCCN(CC(=O)Nc1ccccc1C)C(=O)/C=C/c1cccs1,–,–,–,140.0,–,–,–,–
CSc1ccccc1NC(=O)CN(C)Cc1ccc(Br)cc1,–,–,–,–,–,·,·,·
CC1CCCN(C(=O)C(=O)c2cn(CC(=O)N3CCCCCC3)c3ccccc23)C1 (configuration not stated),·,·,–,–,–,·,·,·
c1coc(CNc2nc(N3CCCCC3)nc3ccccc23)c1,–,–,–,–,–,·,·,·
COc1ccc(C(CCN2CCCC(C)C2)c2c(OC)cc(OC)c3c2OC(=O)CC3c2cc(OC)c(OC)c(OC)c2)cc1 (configuration not stated),·,·,145,–,–,–,–,–
CCOC(=O)CNC(=O)CSc1nc(-c2ccc(C)cc2)ns1,–,–,–,129,–,–,–,–
SMILES,ABCB1 block,ABCG2 inh,MEKK2 WT-MEK5,MEKK3 PB1 HTS,MEKK2 mut-MEK5,MEKK2wt confirm,MEKK2mut confirm,MEKK3-MEK5 inh
CCN1CCN(Cc2ccc(NC(=O)c3ccc(C)c(NC(=O)c4cc(-c5ccc(Br)cc5)n[nH]4)c3)cc2C(F)(F)F)CC1,·,·,150,–,75,239,126,–
CCN(Cc1ccccc1)C(=O)CCc1nc(CN2CCN(C(=O)c3ccc([N+](=O)[O-])cc3)CC2)no1,·,·,–,–,–,·,·,·
CCOC(=O)c1c(C)[nH]c(C)c1C(=O)CSc1nc2ccccc2n1CC,–,–,–,135,–,–,–,–
NC(=O)C1CCN(C(=O)COc2ccc3ccc(=O)oc3c2)CC1,·,·,–,–,–,·,·,·
O=C(c1ccc(F)c(F)c1)N1CCCc2ccccc21,·,·,–,–,–,·,·,·
CCN(CC)CCNC(=O)CS(=O)Cc1nc(-c2ccc(Cl)cc2)oc1C (configuration not stated),–,–,–,49[inhibitor],–,–,–,–
COc1ccc(NC(=O)C(CC(=O)O)Cc2ccc(Cl)cc2)cc1 (configuration not stated),·,·,–,–,–,·,·,·
Cc1ccc(CCN2CC(C(=O)NCCN3CCOCC3)CC2=O)cc1 (configuration not stated),–,–,–,–,–,·,·,·
Clc1ccc(OCCCNCc2ccccc2)c(Br)c1,–,–,153.0,–,–,–,–,–
O=C(Nc1nnc(C2CC2)s1)c1cc(S(=O)(=O)N2CCCCC2)ccc1N1CCOCC1,·,·,–,–,–,·,·,·
COC(=O)c1ccc(S(=O)(=O)N2CCCN(Cc3cccc(Br)c3F)CC2)n1C,·,·,53[inhibitor],73[inhibitor],–,–,–,–
CCCCCCCCC1=NCCc2c1[nH]c1ccccc21,·,·,159,–,54,–,–,–
COC(=O)CC1Oc2ccc(C)cc2NC1=O (configuration not stated),–,–,19[inhibitor],16[inhibitor],–,–,–,–
O=C(Nc1ccc(F)c(Cl)c1)Nc1csc2ccccc12,·,·,191.0,–,–,–,–,–
O=C(COc1ccccc1[N+](=O)[O-])N/N=C/c1ccc(O)cc1,–,–,–,136,–,–,–,–
Nc1ccccc1S(=O)(=O)NCCCCc1ccccc1,·,·,–,–,–,·,·,·
O=C(OCN1C(=O)c2ccccc2C1=O)c1cccnc1SC(F)F,·,·,–,–,–,·,·,·
Cc1cc(N/N=C/c2ccccc2Cl)nc(NCc2ccccc2)n1,–,–,146,–,–,–,–,–
COCCCN1C(=O)C(=O)/C(=C(/O)c2ccc(OC)cc2)C1c1ccc(O)c(OC)c1 (configuration not stated),–,–,–,–,–,·,·,·
Cc1ccnc(NC(=O)C2(c3cccs3)CCOCC2)c1,–,–,–,145,–,1.0[inhibitor],–,2.0
CCCCCc1cc(=O)oc2c(C(CCN3CCCC3)c3cc(OC)c(OC)c(OC)c3)c(OC)cc(OC)c12 (configuration not stated),·,·,157,–,24,–,–,–
CCCCCCCCCn1c2c(c(=N)c3c1CCC3)CCCC2,–,–,177,–,–,–,–,–

# Compound activity: PubChem BioAssay, NMMLSC
